# Test results taken from ChEMBL document CHEMBL5678808, “Human target validation of phosphoinositide 3-kinase (PI3K)β: effects on platelets and insulin sensitivity, using AZD6482 a novel PI3Kβ inhibitor” (J Thromb Haemost, 2012).
# pIC50: −log10 of the molar value.
# Experiments:
# [1] = biological target: Serine/threonine-protein kinase Nek2 (Homo sapiens) (UniProt P51955); experiment: Inhibition of human NEK2a at 10 uM relative to control
# [2] = biological target: Proto-oncogene tyrosine-protein kinase Src (Homo sapiens, UniProt P12931); experiment: Inhibition of human src
# [3] = biological target: Serine/threonine-protein kinase PAK 2 (Homo sapiens) (UniProt Q13177); experiment: Inhibition of human PAK2 at 10 uM relative to control
# [4] = Inhibition of PI3Kbeta in Beagle dog whole blood assessed as reduction in ADP-induced platelet aggregation at 1 uM preincubated for 5 mins followed by ADP addition and measured for 6 mins by impedance aggregometry relative to control; conditions: Canis lupus familiaris, 11 min, condition thrombotic disease
# [5] = biological target: Mitogen-activated protein kinase 13 (Homo sapiens) (UniProt O15264); experiment: Inhibition of human MAPK13 at 10 uM relative to control
# [6] = biological target: Dual specificity tyrosine-phosphorylation-regulated kinase 3 (Homo sapiens) (UniProt O43781); experiment: Inhibition of human DYRK3 phosphorylation at 10 uM relative to control
# [7] = biological target: Protein kinase C alpha type (Homo sapiens) (UniProt P17252); experiment: Inhibition of human PKCa at 10 uM relative to control
# [8] = biological target: Aurora kinase B (Homo sapiens, UniProt Q96GD4); experiment: Inhibition of human AurKB
# [9] = biological target: Vascular endothelial growth factor receptor 2 (Homo sapiens, UniProt P35968); experiment: Inhibition of human KDR
# [10] = Plasma concentration in human at 0.9 to 13.5 mg, iv administered for 3 hrs via infusion by LC-MS/MS analysis; type: ADME, organism-based; conditions: dose 0.9-13.5 mg
# Summary of the method: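 Randomized, double-blind, placebo-controlled single ascending dose study in healthy males aged 18–36, given a 3-h i.v. infusion. Plasma drug was measured by protein precipitation then LC-MS/MS, with non-compartmental PK analysis. The 3-h end-of-infusion sample was taken as steady-state concentration; mean, n = 6/dose.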
# [11] = biological target: Tyrosine-protein kinase CSK (Homo sapiens, UniProt P41240); experiment: Inhibition of human CSK
# [12] = biological target: Serine/threonine-protein kinase Chk2 (Homo sapiens) (UniProt O96017); experiment: Inhibition of human CHK2 at 10 uM relative to control
# [13] = species on record: Rattus norvegicus; experiment: Inhibition of rat AMPK at 10 uM relative to control
# [14] = Inhibition of […] mouse thymoma viral oncogene homolog 1 (unknown origin) at 10 uM relative to control; conditions: Homo sapiens, condition thrombotic disease
# [15] = biological target: Inhibitor of nuclear factor kappa-B kinase subunit beta (Homo sapiens) (UniProt O14920); experiment: Inhibition of human IKKb at 10 uM relative to control
# [16] = Toxicity in Sprague-Dawley rat assessed as change in heart rate at 30000 ug/kg, iv for 2 mins followed by 1500 ug/kg/min, iv for 28 mins; type: organism-based; conditions: in vivo, 30 mg/kg, 0.5 h, time 30 min
# Summary of the method: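 Overnight-fasted anesthetized rats got three consecutive escalating i.v. doses over 30 min each (n = 4/group). Heart rate and blood pressure were followed alongside end-of-interval blood samples for plasma drug exposure, glucose and insulin (relative HOMA index experiments).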
# [17] = Toxicity in Sprague-Dawley rat assessed as change in blood pressure at 1000 ug/kg, iv for 2 mins followed by 50 ug/kg/min, iv for 28 mins; type: organism-based; conditions: in vivo, 1 mg/kg, 0.5 h, time 30 min
# Summary of the method: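 Blood pressure was monitored in anesthetized rats during hyperinsulinemic–euglycemic clamps. There was an initial control period, then i.v. drug at 1000 μg kg−1 + 50 μg kg min−1 or 6000 μg kg−1 + 300 μg kg min−1. Heart rate was also recorded.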
# [18] = biological target: Mitogen-activated protein kinase 10 (Homo sapiens) (UniProt P53779); experiment: Inhibition of human JNK3 at 10 uM relative to control
# [19] = biological target: Serine/threonine-protein kinase BRSK2 (Homo sapiens) (UniProt Q8IWQ3); experiment: Inhibition of human BRSK2 at 10 uM relative to control
# [20] = biological target: Serine/threonine-protein kinase PLK1 (Homo sapiens, UniProt P53350); experiment: Inhibition of human PLK
# [21] = Renal clearance (0 to 24 hrs) in human at 121.5 to 364.5 mg, iv administered for 3 hrs via infusion by LC-MS/MS analysis; conditions: in vivo
# [22] = biological target: Fibroblast growth factor receptor 1 (Homo sapiens, UniProt P11362); experiment: Inhibition of human FGFR1
# [23] = Volume of distribution at steady state in human at 0.9 to 455.8 mg, iv administered for 3 hrs via infusion by LC-MS/MS analysis; type: ADME, organism-based; conditions: in vivo, dose 0.9-455.8 mg
# Summary of the method: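 Healthy male volunteers (18–36 years) in a randomized, double-blind, placebo-controlled single ascending-dose study received a 3-h i.v. infusion. Plasma drug levels were measured by protein precipitation then LC-MS/MS (LLOQ 0.005 μm). Non-compartmental pharmacokinetic analysis was used; median (range) across dose levels reported.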
# [24] = biological target: RAC-beta serine/threonine-protein kinase (Homo sapiens) (UniProt P31751); experiment: Inhibition of human AKT2 at 10 uM relative to control
# [25] = biological target: Mitogen-activated protein kinase 9 (Homo sapiens) (UniProt P45984); experiment: Inhibition of human MAPK9 at 10 uM relative to control
# [26] = biological target: Homeodomain-interacting protein kinase 3 (Homo sapiens) (UniProt Q9H422); experiment: Inhibition of human HIPK3 at 10 uM relative to control
# [27] = biological target: Myosin light chain kinase, smooth muscle (Homo sapiens) (UniProt Q15746); experiment: Inhibition of human smMLCK at 10 uM relative to control
# [28] = biological target: MAP kinase-interacting serine/threonine-protein kinase 2 (Homo sapiens) (UniProt Q9HBH9); experiment: Inhibition of human MNK2 at 10 uM relative to control
# [29] = system: Rattus norvegicus; experiment: Insulin sensitizing activity in Sprague-Dawley rat hyperinsulinemic-euglycemic glucose clamp model assessed as glucose level during infusion of human insulin at 1000 ug/kg/min, iv for 2 mins followed by 50 ug/kg/min, iv for 28 mins measured during clamp 1 by colorimetry (reference value: 8.4 +/- 0.8 mM); type: functional; conditions: time 30 min, 0.5 h
# Summary of the method: (§1)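 Anesthetized rats; hyperinsulinemic–euglycemic clamp with human insulin infused. A baseline clamp (Clamp1) was followed by a second clamp (Clamp2) with vehicle or drug i.v. The drug was given as a low dose (1000 μg kg−1 + 50 μg kg min−1) or a high dose (6000 μg kg−1 + 300 μg kg min−1). Steady-state glucose infusion rate for euglycemia was recorded, with plasma glucose, human insulin and total insulin; mean ± SEM, n = 4–5/group.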
# [30] = biological target: Calcium/calmodulin-dependent protein kinase type 1 (Homo sapiens) (UniProt Q14012); experiment: Inhibition of human CAMK at 10 uM relative to control
# [31] = system: Rattus norvegicus; experiment: Insulin sensitizing activity in Sprague-Dawley rat hyperinsulinemic-euglycemic glucose clamp model assessed as glucose infusion rate required to maintain euglycemia during infusion of human insulin at 6000 ug/kg/min, iv for 2 mins followed by 300 ug/kg/min, iv for 28 mins measured during clamp 1 (reference value: 124 +/- 4 umol/min/kg); type: functional; conditions: time 30 min, 0.5 h; summary of the method: as §1
# Serine/threonine-protein kinase PAK 2 (Homo sapiens), sequence (Q13177 whole entry): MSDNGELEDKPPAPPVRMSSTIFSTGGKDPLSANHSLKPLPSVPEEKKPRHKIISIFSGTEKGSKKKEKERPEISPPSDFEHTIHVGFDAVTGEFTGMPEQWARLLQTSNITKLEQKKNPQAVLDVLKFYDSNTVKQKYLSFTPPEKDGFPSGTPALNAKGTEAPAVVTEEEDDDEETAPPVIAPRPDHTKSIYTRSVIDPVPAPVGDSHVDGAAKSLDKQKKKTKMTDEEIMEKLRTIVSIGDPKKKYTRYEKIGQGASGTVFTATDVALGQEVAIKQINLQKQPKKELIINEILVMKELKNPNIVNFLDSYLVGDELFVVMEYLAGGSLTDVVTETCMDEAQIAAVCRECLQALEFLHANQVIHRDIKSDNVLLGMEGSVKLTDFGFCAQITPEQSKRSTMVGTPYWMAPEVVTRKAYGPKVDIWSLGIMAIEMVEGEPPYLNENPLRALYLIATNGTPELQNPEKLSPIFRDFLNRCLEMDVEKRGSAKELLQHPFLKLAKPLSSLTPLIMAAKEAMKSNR
# Tyrosine-protein kinase CSK, sequence (P41240 whole entry): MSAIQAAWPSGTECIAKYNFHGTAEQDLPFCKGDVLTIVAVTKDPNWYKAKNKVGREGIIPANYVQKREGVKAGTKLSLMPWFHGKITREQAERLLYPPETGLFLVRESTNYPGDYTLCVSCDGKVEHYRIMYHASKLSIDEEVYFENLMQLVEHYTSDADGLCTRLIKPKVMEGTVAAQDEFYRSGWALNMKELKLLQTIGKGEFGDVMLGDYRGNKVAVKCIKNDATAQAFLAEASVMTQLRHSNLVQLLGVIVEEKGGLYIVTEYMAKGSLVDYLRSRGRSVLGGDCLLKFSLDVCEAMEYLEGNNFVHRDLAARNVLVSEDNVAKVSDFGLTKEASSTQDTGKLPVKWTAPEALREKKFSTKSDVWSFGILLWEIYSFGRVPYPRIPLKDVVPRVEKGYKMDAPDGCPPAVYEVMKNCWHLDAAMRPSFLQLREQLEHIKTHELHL
# Mitogen-activated protein kinase 10 (Homo sapiens), sequence (P53779 whole entry): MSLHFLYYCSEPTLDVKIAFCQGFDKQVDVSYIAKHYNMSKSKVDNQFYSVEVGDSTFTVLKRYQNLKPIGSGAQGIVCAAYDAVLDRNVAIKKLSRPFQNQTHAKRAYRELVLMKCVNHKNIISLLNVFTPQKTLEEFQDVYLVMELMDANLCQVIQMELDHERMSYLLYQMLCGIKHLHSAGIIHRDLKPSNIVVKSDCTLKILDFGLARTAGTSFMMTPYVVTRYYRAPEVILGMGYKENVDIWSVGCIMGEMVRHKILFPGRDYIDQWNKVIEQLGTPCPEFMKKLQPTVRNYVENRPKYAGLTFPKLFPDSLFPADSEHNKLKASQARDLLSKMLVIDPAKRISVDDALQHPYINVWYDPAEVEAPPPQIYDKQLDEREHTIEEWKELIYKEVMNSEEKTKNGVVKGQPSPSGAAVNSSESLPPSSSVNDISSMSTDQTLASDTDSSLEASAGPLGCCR
# MAP kinase-interacting serine/threonine-protein kinase 2 (Homo sapiens), sequence (Q9HBH9 whole entry, looked up, the tested form may be a part): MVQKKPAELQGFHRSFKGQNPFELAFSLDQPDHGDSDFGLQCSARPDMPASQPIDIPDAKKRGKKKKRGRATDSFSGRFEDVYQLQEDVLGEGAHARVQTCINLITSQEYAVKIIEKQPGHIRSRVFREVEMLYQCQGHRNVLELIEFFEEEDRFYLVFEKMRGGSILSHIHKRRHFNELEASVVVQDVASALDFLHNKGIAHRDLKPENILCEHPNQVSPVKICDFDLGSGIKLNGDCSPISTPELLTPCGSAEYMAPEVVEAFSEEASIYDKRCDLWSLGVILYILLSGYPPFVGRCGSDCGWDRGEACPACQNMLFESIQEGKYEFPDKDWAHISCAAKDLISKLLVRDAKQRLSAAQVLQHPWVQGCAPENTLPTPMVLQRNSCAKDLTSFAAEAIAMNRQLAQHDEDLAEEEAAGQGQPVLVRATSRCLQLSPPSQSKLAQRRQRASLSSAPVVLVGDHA
# Vascular endothelial growth factor receptor 2, sequence (P35968 whole entry, the tested form may be a part): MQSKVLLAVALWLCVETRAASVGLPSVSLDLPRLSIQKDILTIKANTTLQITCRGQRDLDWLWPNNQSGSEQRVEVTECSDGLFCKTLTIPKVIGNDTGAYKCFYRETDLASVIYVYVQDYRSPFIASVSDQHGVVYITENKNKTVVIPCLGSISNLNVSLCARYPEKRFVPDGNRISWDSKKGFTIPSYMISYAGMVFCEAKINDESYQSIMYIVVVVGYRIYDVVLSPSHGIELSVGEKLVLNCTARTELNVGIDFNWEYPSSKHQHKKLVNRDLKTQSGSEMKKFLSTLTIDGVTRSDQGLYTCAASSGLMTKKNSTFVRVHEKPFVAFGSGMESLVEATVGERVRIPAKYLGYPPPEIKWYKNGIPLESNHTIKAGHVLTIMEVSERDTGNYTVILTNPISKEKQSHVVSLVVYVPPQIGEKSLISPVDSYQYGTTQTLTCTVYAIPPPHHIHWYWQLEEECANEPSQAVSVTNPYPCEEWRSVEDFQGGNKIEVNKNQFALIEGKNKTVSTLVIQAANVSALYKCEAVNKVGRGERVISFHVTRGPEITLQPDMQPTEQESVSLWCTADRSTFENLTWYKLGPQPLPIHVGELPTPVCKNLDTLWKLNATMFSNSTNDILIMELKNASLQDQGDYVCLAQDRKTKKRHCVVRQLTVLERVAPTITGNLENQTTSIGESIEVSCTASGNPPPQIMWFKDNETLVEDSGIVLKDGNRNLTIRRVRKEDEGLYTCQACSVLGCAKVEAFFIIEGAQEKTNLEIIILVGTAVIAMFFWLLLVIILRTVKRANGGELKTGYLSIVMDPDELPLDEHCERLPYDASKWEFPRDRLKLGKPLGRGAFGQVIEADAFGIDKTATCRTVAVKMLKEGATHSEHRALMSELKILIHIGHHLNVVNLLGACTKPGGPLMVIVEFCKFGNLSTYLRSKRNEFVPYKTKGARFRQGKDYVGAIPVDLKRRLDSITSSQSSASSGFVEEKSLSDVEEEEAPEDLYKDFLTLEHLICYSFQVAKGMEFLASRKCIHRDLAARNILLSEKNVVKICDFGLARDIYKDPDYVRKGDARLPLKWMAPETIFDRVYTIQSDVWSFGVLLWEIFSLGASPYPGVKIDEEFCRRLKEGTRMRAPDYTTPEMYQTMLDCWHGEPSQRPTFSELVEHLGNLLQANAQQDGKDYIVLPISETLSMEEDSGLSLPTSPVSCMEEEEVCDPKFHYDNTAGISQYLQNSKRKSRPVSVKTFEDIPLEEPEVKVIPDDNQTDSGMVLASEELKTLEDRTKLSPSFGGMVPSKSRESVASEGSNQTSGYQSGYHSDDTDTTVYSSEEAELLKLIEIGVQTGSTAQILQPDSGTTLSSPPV
# Serine/threonine-protein kinase Nek2 (Homo sapiens), sequence (P51955 whole entry): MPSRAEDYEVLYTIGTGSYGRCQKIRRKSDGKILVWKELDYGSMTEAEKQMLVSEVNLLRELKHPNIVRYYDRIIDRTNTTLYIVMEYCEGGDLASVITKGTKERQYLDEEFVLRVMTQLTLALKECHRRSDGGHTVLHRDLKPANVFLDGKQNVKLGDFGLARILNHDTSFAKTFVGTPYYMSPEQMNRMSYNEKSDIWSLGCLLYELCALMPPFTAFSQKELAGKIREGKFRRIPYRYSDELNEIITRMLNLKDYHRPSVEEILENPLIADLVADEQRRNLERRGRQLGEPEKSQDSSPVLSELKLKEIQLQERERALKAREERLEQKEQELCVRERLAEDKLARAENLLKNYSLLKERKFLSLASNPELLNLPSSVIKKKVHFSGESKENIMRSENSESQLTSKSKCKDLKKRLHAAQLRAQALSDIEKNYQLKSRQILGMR
# Serine/threonine-protein kinase PLK1, sequence (P53350 whole entry, the tested form may be a part): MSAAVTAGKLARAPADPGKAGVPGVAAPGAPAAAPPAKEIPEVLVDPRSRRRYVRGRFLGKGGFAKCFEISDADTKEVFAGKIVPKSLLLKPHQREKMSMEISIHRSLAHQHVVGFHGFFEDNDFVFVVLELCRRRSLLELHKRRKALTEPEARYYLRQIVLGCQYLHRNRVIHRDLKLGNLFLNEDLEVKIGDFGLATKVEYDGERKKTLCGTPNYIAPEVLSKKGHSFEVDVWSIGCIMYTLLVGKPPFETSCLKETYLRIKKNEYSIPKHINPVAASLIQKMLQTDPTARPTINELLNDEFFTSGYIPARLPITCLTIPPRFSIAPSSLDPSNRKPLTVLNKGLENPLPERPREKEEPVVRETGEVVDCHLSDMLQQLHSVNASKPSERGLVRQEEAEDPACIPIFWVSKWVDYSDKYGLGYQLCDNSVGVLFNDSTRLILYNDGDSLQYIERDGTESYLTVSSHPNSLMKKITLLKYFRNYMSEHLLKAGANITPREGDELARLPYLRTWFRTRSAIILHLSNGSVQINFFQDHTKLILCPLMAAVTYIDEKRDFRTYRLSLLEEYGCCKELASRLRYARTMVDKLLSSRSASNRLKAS
smiles,measurement,setting,value
Cc1cc([C@@H](C)Nc2ccccc2C(=O)O)c2nc(N3CCOCC3)cc(=O)n2c1 [AZD-6482],inhibition,[1],1.3%
same,pIC50,[2],4.43
same,inhibition,[3],3.9%
same,inhibition at 1 µM,[4],> 80%
same,inhibition,[5],-10%
same,inhibition,[6],16%
same,inhibition,[7],-0.9%
same,pIC50,[8],4.55
same,pIC50,[9],< 3.93
same,concentration at 3 h,[10],< 5 nM
same,pIC50,[11],4.05
same,inhibition,[12],9.9%
same,inhibition,[13],14%
same,inhibition at 10 µM,[14],2.1%
same,inhibition,[15],-8.9%
same,Activity,[16],Non-Toxic
same,Activity,[17],Non-Toxic
same,inhibition,[18],4.4%
same,inhibition,[19],2.5%
same,pIC50,[20],4.08
same,CL renal at 3 h,[21],1.5 mL/min
same,pIC50,[22],< 3.16
same,Vd,[23],48 L
same,inhibition,[24],16%
same,inhibition,[25],0.2%
same,inhibition,[26],7.2%
same,inhibition,[27],2.6%
same,inhibition,[28],6.2%
same,Activity,[29],7.3 mM
same,inhibition,[30],9.7%
same,Activity,[31],106 µmol/min/kg
